The text below walks through data of the array DNA melting data of Ke et al. (doi:10.1101/2024.01.08.574731).

Data set [1] is described as follows: folding enthalpy; higher = less favourable; fluorescence melt of hairpins on a sequencing array, two-state fit. The settings on record: sodium 0.088 M. In outline: (§1)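 Folding enthalpy and melting temperature were estimated with bootstrapped two-state fits and combined across four replicates by inverse-variance weighting, with fitted temperatures raised by 9.35 °C to match UV melts. The data were Cy3 fluorescence of library hairpins, with annealed Cy3 and quencher oligos, on a sequenced MiSeq flow cell in 50 mM Na-HEPES pH 8.0, 25 mM NaCl, imaged in 2.5 °C steps up to 60 °C and normalised to pre-quench Cy3 and control constructs.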

The nature of data set [2]: melting temperature; fluorescence melt of hairpins on a sequencing array, two-state fit, raised by 9.35 °C to match UV melts. The settings on record: sodium 0.088 M. In outline: as §1

Turning to GCCTCGCGAAAGCACGGC (((..((....))..))), in data set [1], the folding enthalpy is -22.5 kcal/mol. The Tm in data set [2] was 54.1 °C.
The corresponding values for GCCTCGCGAAAGCCGGGC (((..((....))..))) are -22.5 kcal/mol and 55.8 °C.
The corresponding values for GCCTCGCGAAAGCGCGGC (((.(((....))).))) are -40.8 kcal/mol and 61.3 °C.
For GCCTCGCGAAAGCGCTGC ((..(((....)))..)), in that order: -10.4 kcal/mol and 38.5 °C.
Turning to GCCTCGCGAAAGCTATGC ((.(.((....)).).)), the folding enthalpy in data set [1] is -4.77 kcal/mol. Moreover, in data set [2], the Tm is 15.9 °C.
As for GCCTCGGGAAACTGAGGC (((((.(....).))))), the folding enthalpy in data set [1] is -37.1 kcal/mol. Besides, in data set [2], the Tm amounted to 59.4 °C.
For GCCTCGTCGAAAGACGGC (((..(((....)))))), the folding enthalpy in data set [1] is -8.04 kcal/mol. Besides, in data set [2], the Tm stood at 49.6 °C.
With GCCTCTCGAAAGAGCGGC (((.(((....))).))), the folding enthalpy in data set [1] is -37 kcal/mol. In addition, in data set [2], the Tm is 53.4 °C.
For GCCTCTGGAAACGGAGGC (((((.(....).))))), in that order: -40.7 kcal/mol and 57.5 °C.
As for GCCTGACGAAAGTCGGC (((.(((....)))))), the folding enthalpy in data set [1] is -23.2 kcal/mol. For the same sequence, the Tm in data set [2] is 63.1 °C.
As for GCCTGAGGAAACTCAAGC ((.((((....)))).)), in data set [1], the folding enthalpy is -21.6 kcal/mol. Further, the Tm in data set [2] was determined as 35.1 °C.
The corresponding values for GCCTGCGAAAGCAAGGGC ((((((....)))..))) are -18.7 kcal/mol and 61.3 °C.
The corresponding values for GCCTGCGAAAGCAGTGGC ((((((....)))..))) are -14.8 kcal/mol and 57.1 °C.
The corresponding values for GCCTGCGGAAACACAGGC (((((.(....).))))) are -40.8 kcal/mol and 52.4 °C.
For the sequence GCCTGCGGAAACGCAAGC ((.((((....)))).)), the folding enthalpy in data set [1] was -18.5 kcal/mol. Further, in data set [2], the Tm was 48 °C.
For GCCTGCGGAAACGTAGGC ((((.((....)).)))), in that order: -28 kcal/mol and 58 °C.
Take GCCTGGCGAAAGCCAAGC ((.((((....)))).)): in data set [1], the folding enthalpy was -17.5 kcal/mol. Besides, the Tm in data set [2] was 57.7 °C.
For GCCTGGCGAAAGCGAGGC ((((.((....)).)))), in that order: -26.8 kcal/mol and 68.2 °C.
For GCCTGGCGAAAGCTATGC ((.(.((....)).).)), in that order: -12.5 kcal/mol and 37.5 °C.
As to GCCTGGGGAAACCTAGGC ((((.((....)).)))), in data set [1], the folding enthalpy is -31.5 kcal/mol. Moreover, in data set [2], the Tm was 54.4 °C.
The corresponding values for GCCTGTCCGAAAGGAGGC (((..(((....)))))) are -19.2 kcal/mol and 46.6 °C.
For GCCTGTCGAAAGACTGGC (((.(((....))).))), in that order: -39.1 kcal/mol and 61.2 °C.
As to GCCTGTGGAAACACAAGC ((.((((....)))).)), the folding enthalpy in data set [1] was -22.5 kcal/mol. The Tm in data set [2] was 38.6 °C.
The corresponding values for GCCTTACGAAAGTAGGGC (((.(((....))).))) are -37.1 kcal/mol and 57.3 °C.
On to GCCTTAGCGAAAGCTGGC (((..(((....)))))), for which the folding enthalpy in data set [1] is -21 kcal/mol. Also, in data set [2], the Tm was 51.5 °C.
Take GCCTTAGGAAACCAAGGC (((((.(....).))))): the folding enthalpy in data set [1] is -27.4 kcal/mol. Further, the Tm in data set [2] is 45.2 °C.
For GCCTTAGGAAACTAGGGC (((.(((....))).))), in that order: -34.3 kcal/mol and 45.5 °C.
The corresponding values for GCCTTCCGAAAGGAGGC (((.(((....)))))) are -29.8 kcal/mol and 59.4 °C.
In the case of GCCTTCGAAAGAACAGGC ((((((....)))..))), in data set [1], the folding enthalpy was -26.7 kcal/mol. For the same sequence, in data set [2], the Tm amounted to 40.9 °C.
For GCCTTCGAAAGAACGGGC ((((((....)))..))), in that order: -23 kcal/mol and 41 °C.
For GCCTTCGAAAGAAGAGGC ((((((....)))..))), in that order: -23.4 kcal/mol and 46 °C.
Take GCCTTCGGAAACAAAGGC (((((.(....).))))): in data set [1], the folding enthalpy was -27.5 kcal/mol. In data set [2], the Tm was 41.9 °C.
Take GCCTTGAAAAAGGC (((((....))))): the folding enthalpy in data set [1] was -24.4 kcal/mol. Moreover, the Tm in data set [2] was found to be 58.1 °C.
For GCCTTGACGAAAGTCGGC (((..(((....)))))), in that order: -16 kcal/mol and 50.3 °C.
For GCCTTGCCGAAAGGCGGC (((..(((....)))))), in that order: -10.8 kcal/mol and 67.5 °C.
For GCCTTGCGAAAGCAGCGC ((..(((....)))..)), in that order: -14.6 kcal/mol and 52.9 °C.
As for GCCTTGCGAAAGCAGGGC (((.(((....))).))), the folding enthalpy in data set [1] was -29.5 kcal/mol. The Tm in data set [2] stood at 69 °C.
